The text below walks through data of ChEMBL document CHEMBL5331127, “Discovery of ARD-2051 as a Potent and Orally Efficacious Proteolysis Targeting Chimera (PROTAC) Degrader of Androgen Receptor for the Treatment of Advanced Prostate Cancer” (J Med Chem, 2023).

Structures are written as SMILES. Calls of active or inactive are those of the source. The calls are words filed in the database; no cut-off is given here. Where only a bound is given, the exact number is not on record here.

The nature of data set [1]: Drug concentration in ICR mouse plasma at 10 mg/kg, po measured after 1 hr. Type of data set: ADME, organism-based. An outline of the steps: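 Mice given a single 10 mg/kg dose by oral gavage, 3 mice per time point. Plasma drug levels measured at 1, 3, 6 and 24 h; mean ± SD reported.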
Data set [2] deals with VCaP. Briefly: Induction of androgen receptor degradation in human VCaP cells at 100 nM pretreated with thalidomide for 2 hrs followed by compound addition and 3 hrs by Western blot analysis. Format: functional, cell-based. To be noted: time 5.0 hrs. An outline of the steps: (§1)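 LNCaP or VCaP cells pretreated 2 h with DMSO, ARi-12 (10 μM), thalidomide (10 μM), MG-132 (3 μM) or MLN4924 (0.5 μM), then given degrader at 100 nM for 3 h. AR measured by Western blot with GAPDH as loading control.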
(A western blot detects proteins with antibodies after separation by electrophoresis.)

The nature of data set [3]: Oral bioavailability in ICR mouse at 5 mg/kg measured up to 24 hrs by LC-MS/MS analysis. Type of data set: ADME, organism-based. The note with it: in vivo. An outline of the steps: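 Male ICR mice. IV 2 mg/kg and PO 5 mg/kg, both in 10% PEG400 + 90% PBS adjusted to pH 8.0. Plasma sampled to 24 h; F from IV and PO exposure.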
Data set [4] relates to VCaP. Briefly: Antitumor activity against human VCaP cells xenografted in CB17 SCID mouse assessed as tumor growth inhibition at 7.5 mg/kg, po administered for 21 days. Format: functional. To be noted: 504 h, time 21 day, read-out: TGI. An outline of the steps: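 SCID mice bearing VCaP xenografts dosed by oral gavage once daily for 21 days at 3.75, 7.5, 12.5 or 25 mg/kg. Tumour growth inhibition calculated against vehicle-treated mice at the end of treatment; body weight monitored.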

In data set [5] the test system is Mus musculus. Briefly: In vivo induction of androgen receptor degradation in human VCaP cells xenografted in CB17 SCID mouse assessed as reduction in KLK3 mRNA level at 12.5 mg/kg, po measured after 6 to 24 hrs by qRT-PCR analysis. Format: functional, organism-based. To be noted: time 6-24 hrs. A general note: In xenograft studies the graft and the host belong to different species.

Data set [6] can be described thus: Metabolic stability in monkey hepatocytes assessed as half life at 1 uM measured upto 120 mins in presence of NADPH by LC-MS/MS analysis. Type of data set: ADME, cell-based, Macaca mulatta, Hepatocyte. The note with it: rhesus monkey, 2 h.
Data set [7] in a line: Volume of distribution at steady state in Beagle dog at 1 mg/kg, iv measured upto 24 hrs by LC-MS/MS analysis. Format: ADME, organism-based, Canis lupus familiaris. The note with it: in vivo. An outline of the steps: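 Male Beagle dogs. IV 1 mg/kg in 10% PEG400 + 90% PBS (pH 8.0); PO 3 mg/kg in 90% PEG400 + 10% Cremophor. Plasma PK to 24 h; F from IV and PO exposure.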

The target in another data set is Cytochrome P450 2D6 (Homo sapiens, UniProt P10635). Briefly: Inhibition of CYP2D6 in human liver microsomes preincubated for 5 mins followed by NADPH addition and measured after 10 mins by LC/MS analysis. Type of data set: ADME, Microsome. (In general: Liver microsomes are a subcellular fraction often used to study metabolism.)
Data set [8] can be described thus: Metabolic stability in mouse plasma assessed as half life at 1 uM measured upto 120 mins by LC-MS/MS analysis. Format: ADME, cell-free. The note with it: 2 h. An outline of the steps:
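Compound at 1 μM final in pre-warmed plasma of each species, 37 °C for up to 2 h. ACN/IS quench at 0, 5, 15, 30, 60 and 120 min; LC/MS. Procaine as reference (benfluorex for rat). t1/2 = 0.693/slope of ln(fraction remaining) versus time.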

The test system of data set [9] is LNCaP. Briefly: Induction of androgen receptor degradation in human LNCaP cells at 100 nM pretreated with MLN4924 for 2 hrs followed by compound addition and 3 hrs by Western blot analysis. Type of data set: functional, cell-based. The note with it: time 5.0 hrs. An outline of the steps: as §1
Data set [10] in a line: Half life in Sprague-Dawley rat at 10 mg/kg, po measured up to 24 hrs by LC-MS/MS analysis. Format: ADME, organism-based. The note with it: in vivo. An outline of the steps:
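Male SD rats given a single oral dose of 10 mg/kg in 5% DMSO + 10% Solutol + 85% saline.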

Data set [11] relates to VCaP. Briefly: Antitumor activity against human VCaP cells xenografted in CB17 SCID mouse assessed as tumor growth inhibition at 15 mg/kg, po administered for 21 days. The note with it: 504 h, time 21 day, read-out: TGI. Type of data set: functional.
Data set [12] deals with Voltage-gated inwardly rectifying potassium channel KCNH2 (Homo sapiens, UniProt Q12809). Briefly: Inhibition of human ERG expressed in HEK293 cells by whole cell patch clamp assay. Type of data set: toxicity, cell-based. An outline of the steps: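 Manual whole-cell patch clamp at room temperature on HEK293 cells stably expressing hERG. Compound tested at 3 and 30 μM in duplicate; terfenadine as positive control.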

Data set [13] deals with Androgen receptor (Homo sapiens) (UniProt P10275). Briefly: In vivo induction of androgen receptor degradation in human VCaP cells xenografted in CB17 SCID mouse assessed as reduction in AR protein level at 12.5 mg/kg, po measured after 6 hrs by […] analysis. Further details: scale not given: the % may be the effect or the level left.
The next data set deals with Cytochrome P450 2C19 (Homo sapiens, UniProt P33261). Briefly: Inhibition of CYP2C19 in human liver microsomes preincubated for 5 mins followed by NADPH addition and measured after 10 mins by LC/MS analysis. Format: ADME, Microsome.
The nature of data set [14]: Drug concentration in CB17 SCID mouse plasma xenografted with human VCaP cells at 12.5 mg/kg, po measured after 24 hrs by LC-MS/MS analysis. Format: ADME, organism-based. An outline of the steps: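 SCID mice bearing one VCaP tumour each given a single oral 12.5 mg/kg dose in 100% PEG200. Plasma and tumour tissue collected at 6 and 24 h, 3 mice per time point. Values are mean ± SD.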

Data set [15] relates to Mus musculus. Briefly: In vivo induction of androgen receptor degradation in human VCaP cells xenografted in CB17 SCID mouse at 12.5 mg/kg, po measured upto 24 hrs by […] analysis. Format: functional, organism-based.
Data set [16] relates to LNCaP. Briefly: Induction of androgen receptor degradation in human LNCaP cells at 100 nM pretreated with ARi-12 for 2 hrs followed by compound addition and 3 hrs by Western blot analysis. Format: functional, cell-based. To be noted: time 5.0 hrs. An outline of the steps: as §1
A further data set has as its target Cytochrome P450 3A4 (Homo sapiens, UniProt P08684). Briefly: Inhibition of CYP3A4 in human liver microsomes using […] as substrate preincubated for 5 mins followed by NADPH addition and measured after 5 mins by LC/MS analysis. Format: ADME, Microsome.
The nature of data set [17]: Half life in Beagle dog at 3 mg/kg, po measured up to 24 hrs by LC-MS/MS analysis. Type of data set: ADME, organism-based, Canis lupus familiaris. To be noted: in vivo. An outline of the steps:
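Male Beagle dogs dosed orally at 3 mg/kg in 90% PEG400 + 10% Cremophor.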

Data set [18] deals with LNCaP. Briefly: Growth inhibition in human LNCaP cells incubated for 4 days by WST-8 assay. Type of data set: functional, cell-based. To be noted: 96 h.
Data set [19] in a line: Metabolic stability in mouse hepatocytes assessed as half life at 1 uM measured upto 120 mins in presence of NADPH by LC-MS/MS analysis. Format: ADME, cell-based, Hepatocyte. The note with it: 2 h.

Chain of Cytochrome P450 2D6 (P10635 whole entry): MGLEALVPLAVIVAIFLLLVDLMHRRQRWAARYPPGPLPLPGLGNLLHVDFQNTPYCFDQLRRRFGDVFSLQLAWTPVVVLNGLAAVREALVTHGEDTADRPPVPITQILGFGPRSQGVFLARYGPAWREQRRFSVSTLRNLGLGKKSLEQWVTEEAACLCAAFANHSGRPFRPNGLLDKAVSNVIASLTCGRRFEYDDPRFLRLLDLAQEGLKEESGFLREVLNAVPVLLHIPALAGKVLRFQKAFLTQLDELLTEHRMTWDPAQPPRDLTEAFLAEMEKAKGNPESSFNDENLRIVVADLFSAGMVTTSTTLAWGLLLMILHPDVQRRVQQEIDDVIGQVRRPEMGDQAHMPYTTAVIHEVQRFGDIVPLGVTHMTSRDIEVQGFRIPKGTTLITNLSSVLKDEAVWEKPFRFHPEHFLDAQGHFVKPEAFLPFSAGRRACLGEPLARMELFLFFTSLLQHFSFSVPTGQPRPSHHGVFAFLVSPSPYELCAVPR
Chain of Voltage-gated inwardly rectifying potassium channel KCNH2 (Q12809 whole entry): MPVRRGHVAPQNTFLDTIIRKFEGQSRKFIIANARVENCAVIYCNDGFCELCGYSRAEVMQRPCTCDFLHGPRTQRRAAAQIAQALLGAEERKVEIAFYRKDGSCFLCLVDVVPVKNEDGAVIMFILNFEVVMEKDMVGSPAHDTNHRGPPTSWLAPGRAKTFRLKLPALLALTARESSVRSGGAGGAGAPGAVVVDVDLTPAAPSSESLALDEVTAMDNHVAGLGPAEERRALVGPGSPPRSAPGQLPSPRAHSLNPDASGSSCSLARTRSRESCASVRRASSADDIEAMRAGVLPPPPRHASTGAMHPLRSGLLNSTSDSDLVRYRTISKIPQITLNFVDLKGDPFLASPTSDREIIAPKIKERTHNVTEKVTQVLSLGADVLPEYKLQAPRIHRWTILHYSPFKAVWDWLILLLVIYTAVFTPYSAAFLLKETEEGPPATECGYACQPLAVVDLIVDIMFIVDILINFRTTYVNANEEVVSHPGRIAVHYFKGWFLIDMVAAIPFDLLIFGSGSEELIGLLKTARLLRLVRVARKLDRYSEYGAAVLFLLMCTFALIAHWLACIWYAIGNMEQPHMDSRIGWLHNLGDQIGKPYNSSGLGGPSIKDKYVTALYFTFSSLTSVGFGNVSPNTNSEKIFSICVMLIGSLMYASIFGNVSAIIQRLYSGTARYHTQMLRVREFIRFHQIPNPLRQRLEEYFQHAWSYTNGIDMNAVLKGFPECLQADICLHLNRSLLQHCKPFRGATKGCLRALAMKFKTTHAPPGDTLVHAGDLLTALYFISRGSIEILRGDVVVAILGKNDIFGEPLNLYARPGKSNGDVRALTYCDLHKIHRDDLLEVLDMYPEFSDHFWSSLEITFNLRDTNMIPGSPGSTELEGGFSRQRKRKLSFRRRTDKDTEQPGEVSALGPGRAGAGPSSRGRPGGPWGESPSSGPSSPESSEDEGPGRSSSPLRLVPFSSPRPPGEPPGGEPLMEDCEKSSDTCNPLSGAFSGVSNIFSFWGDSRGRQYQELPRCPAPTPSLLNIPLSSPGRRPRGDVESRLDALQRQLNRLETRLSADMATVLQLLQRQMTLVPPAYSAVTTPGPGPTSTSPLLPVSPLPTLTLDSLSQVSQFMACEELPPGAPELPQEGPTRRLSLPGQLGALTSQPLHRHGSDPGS
Chain of Cytochrome P450 3A4 (P08684 whole entry): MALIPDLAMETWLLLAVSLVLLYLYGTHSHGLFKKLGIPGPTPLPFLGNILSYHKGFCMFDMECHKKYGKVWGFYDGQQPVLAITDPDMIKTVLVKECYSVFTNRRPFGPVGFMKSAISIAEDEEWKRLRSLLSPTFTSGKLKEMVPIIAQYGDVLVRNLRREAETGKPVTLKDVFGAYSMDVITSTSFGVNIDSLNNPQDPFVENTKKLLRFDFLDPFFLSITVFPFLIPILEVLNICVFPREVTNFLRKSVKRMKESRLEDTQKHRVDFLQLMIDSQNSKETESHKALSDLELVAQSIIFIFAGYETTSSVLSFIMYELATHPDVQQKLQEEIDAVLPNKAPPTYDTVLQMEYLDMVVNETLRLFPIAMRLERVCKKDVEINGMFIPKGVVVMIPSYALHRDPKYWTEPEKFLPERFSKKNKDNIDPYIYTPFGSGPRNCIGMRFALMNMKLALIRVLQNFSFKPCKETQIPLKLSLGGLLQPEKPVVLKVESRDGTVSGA
Chain of Cytochrome P450 2C19 (P33261 whole entry): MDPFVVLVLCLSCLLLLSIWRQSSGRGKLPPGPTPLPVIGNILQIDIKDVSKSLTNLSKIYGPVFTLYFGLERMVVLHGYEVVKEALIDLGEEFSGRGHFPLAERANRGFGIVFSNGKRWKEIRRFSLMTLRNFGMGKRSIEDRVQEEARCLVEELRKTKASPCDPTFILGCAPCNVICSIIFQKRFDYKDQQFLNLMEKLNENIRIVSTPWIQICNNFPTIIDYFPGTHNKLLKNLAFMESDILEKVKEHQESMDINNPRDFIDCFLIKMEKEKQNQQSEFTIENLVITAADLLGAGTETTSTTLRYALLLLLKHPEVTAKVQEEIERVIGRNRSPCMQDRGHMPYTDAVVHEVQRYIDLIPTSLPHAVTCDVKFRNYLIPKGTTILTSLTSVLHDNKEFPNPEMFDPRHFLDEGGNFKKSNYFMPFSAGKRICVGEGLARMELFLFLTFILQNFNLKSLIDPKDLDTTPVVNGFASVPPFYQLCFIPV

On to `C[C@H]1CC2(CCN(c3ccc(C(=O)N4CCN(C5CN(c6ccc7c(c6)C(=O)N(C6CCC(=O)NC6=O)C7=O)C5)CC4)cc3)CC2)CN1c1ccc(C#N)c(Cl)c1` (some centres not stated), for which the concentration at 1 h in data set [1] was found to be 495 ng/mL. Moreover, the outcome in the data set on VCaP [2], with LNCaP [9] and in the data set on LNCaP [16] was inactive. Besides, the F in [3] worked out at 53%. In the data set with VCaP [4], the inhibition in vivo at 7.5 mg/kg came out at 71%. For the same compound, the outcome in the data set on Mus musculus [5] and in the data set with Mus musculus [15] was Active. Moreover, the t1/2 in data set [6] was more than 2 h; in data set [8], more than 2 h; in data set [10] it was 3.9 h; in data set [17], 3.4 h; in data set [19], more than 2 h. This compound also yielded a Vdss in data set [7] of 2.8 L/kg. Also, the half-maximal inhibitory concentration (IC50) against Cytochrome P450 2D6 was more than 10 µM; in data set [12], more than 30 µM; against Cytochrome P450 2C19, more than 10 µM; against Cytochrome P450 3A4 it was more than 10 µM; in the data set on LNCaP [18] it was 0.013 µM. Also, the inhibition in vivo at 15 mg/kg with VCaP [11] turned out to be 61%. For the same compound, in [13], the Activity stood at 73%. In data set [14], the concentration at 24 h is 742 ng/mL.

The Vdss is a proportionality between amount in the body and measured concentration, not a real space. The term IC50 denotes the point on the concentration scale where inhibition reaches its midpoint.
